Assay [1] is filed under the species Rattus norvegicus. The assay can be described thus: Relative binding affinity to 5-lipoxygenase and cyclooxygenase.
Assay [2] addresses T1, Polyunsaturated fatty acid 5-lipoxygenase (Rattus norvegicus, UniProt P12527).
T1 sequence (P12527 whole entry): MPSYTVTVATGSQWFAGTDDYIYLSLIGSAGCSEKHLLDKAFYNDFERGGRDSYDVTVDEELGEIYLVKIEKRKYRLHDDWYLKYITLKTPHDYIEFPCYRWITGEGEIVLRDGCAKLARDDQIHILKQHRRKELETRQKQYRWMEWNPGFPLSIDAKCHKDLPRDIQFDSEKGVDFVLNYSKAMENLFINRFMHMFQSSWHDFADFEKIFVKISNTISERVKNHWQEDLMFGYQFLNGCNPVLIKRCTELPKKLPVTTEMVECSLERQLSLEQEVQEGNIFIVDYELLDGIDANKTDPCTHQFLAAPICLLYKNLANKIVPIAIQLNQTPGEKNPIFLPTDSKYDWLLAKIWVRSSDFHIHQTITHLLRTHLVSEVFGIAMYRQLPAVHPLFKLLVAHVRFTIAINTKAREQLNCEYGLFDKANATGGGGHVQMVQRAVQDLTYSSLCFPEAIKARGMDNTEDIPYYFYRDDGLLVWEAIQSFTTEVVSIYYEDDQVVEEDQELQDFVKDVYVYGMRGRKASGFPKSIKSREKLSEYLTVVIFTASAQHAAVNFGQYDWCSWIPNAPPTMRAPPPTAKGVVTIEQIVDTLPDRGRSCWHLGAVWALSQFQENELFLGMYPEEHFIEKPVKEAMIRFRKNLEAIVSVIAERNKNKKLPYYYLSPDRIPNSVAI
The assay can be described thus: Inhibition of 5-lipoxygenase in intact RBL-1 cell line. The assay is classed as cell-based. The gist of the method:
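RBL-1 cells at 2 × 10⁶ cells/mL were held in PBS with 1.0 mM Ca²⁺. They were incubated with or without inhibitor for 7 min at 37 °C, with 5 μM ionophore A-23187. LTB₄ was measured by radioimmunoassay. IC50 came from regression of percent inhibition against inhibitor concentration; otherwise percent inhibition at the highest concentration tested was given.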

Assay [3] concerns Rattus norvegicus. In words: In vivo percent inhibition of mycobacterium foot-pad edema (MFE) after peroral administration was determined. The assay is classed as functional. An outline of the steps:
(§1)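 Compounds were given orally to rats at the stated doses in mg/kg. Groups held 7–14 animals each. Foot-pad edema was scored as percent inhibition against controls, or as the dose giving a set level of inhibition (ID25 or ID40).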

Assay [4] deals with Rattus norvegicus. In words: In vivo ulcerogenicity was determined after peroral administration at a dose of 200 mg/kg in rat; No significant ulceration. The format is functional, organism-based. Further details: dose 200 mg/kg.
Assay [5] deals with Rattus norvegicus. In words: In vivo percent inhibition of carrageenan foot-pad edema (CFE) after peroral administration was determined. The assay is classed as functional. The gist of the method:
as §1

The subject of assay [6] is Rattus norvegicus. In words: In vivo ulcerogenicity was determined after peroral administration in rat. The assay is classed as functional. The gist of the method:
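Rats were dosed orally. The ulcerogenic dose (UD50) was taken as the oral dose in mg/kg that produced ulcers in 50% of the rats tested.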

For the compound `CC(C)Cc1ccc(C(C)C(=O)N(C)O)cc1` (centres undefined), in assay [1], the IC50 ratio is 0.06. Also, the IC50 in assay [2] (read-out: IC50) was 1.2 µM.
Consider `Cc1ccc(Cl)c(Nc2ccccc2C(=O)NO)c1Cl`, for which the ID40 in assay [3] was determined as 27 mg/kg. For the same compound, in assay [4], the UD50 entry was “No significant inhibition”.
The compound `Cc1ccc(Cl)c(Nc2ccccc2C(=O)N(C)O)c1Cl` showed an ID40 in assay [3] of 2.5 mg/kg. Moreover, in assay [5], the ID25 was determined as 0.2 mg/kg. In assay [4], the UD50 entry is “No significant inhibition”.
In assay [3], `Cc1ccc(Cl)c(Nc2ccccc2C(=O)[O-])c1Cl.O.[Na+]` [MECLOFENAMATE SODIUM] displayed an ID40 of 0.39 mg/kg. The same compound showed an ID25 in assay [5] of 8.2 mg/kg. This compound also showed a UD50 in assay [6] of 36 mg/kg.
As for `CONC(=O)Cc1c(C)n(C(=O)c2ccc(Cl)cc2)c2ccc(OC)cc12`, in assay [1], the IC50 ratio is above 120. This compound displayed a UD50 in assay [6] of 42 mg/kg.
In the case of `CONC(=O)C(C)c1ccc(CC(C)C)cc1` (centres undefined), the IC50 ratio in assay [1] was above 5.5. Also, the IC50 in assay [2] (read-out: IC50) was above 32 µM.
Take `COc1ccc2c(c1)c(CC(=O)NO)c(C)n2C(=O)c1ccc(Cl)cc1` [OXAMETACIN]: the IC50 ratio in assay [1] was 6.8. Besides, the UD50 in assay [6] turned out to be 103 mg/kg.
In assay [3], `CONC(=O)c1ccccc1Nc1c(Cl)ccc(C)c1Cl` came in with an ID40 of 24 mg/kg. Further, in assay [5], the ID25 turned out to be 1.3 mg/kg. In addition, in assay [4], the UD50 result was “No significant inhibition”.
Turning to `CC(C)Cc1ccc(C(C)C(=O)O)cc1` (centres undefined) [IBUPROFEN], the IC50 result in assay [2] (rbl-1) is recorded as “No significant inhibition”.
Regarding `CC1=C(CC(=O)O)c2cc(F)ccc2/C1=C\c1ccc([S+](C)[O-])cc1` (centres undefined), in assay [2] (read-out: IC50), the IC50 is above 100 µM.
`CC(C)Cc1ccc(C(C)C(=O)NO)cc1` (centres undefined) [IBUPROXAM]: the IC50 ratio in assay [1] came to 2. For the same compound, the IC50 in assay [2] (read-out: IC50) was found to be 20 µM.
Consider `COc1ccc2c(c1)c(CC(=O)N(O)C(C)C)c(C)n2C(=O)c1ccc(Cl)cc1`, for which the ID40 in assay [3] worked out at 0.82 mg/kg. The UD50 result in assay [4] was “No significant inhibition”.
On to `CONC(=O)CC1=C(C)/C(=C/c2ccc([S+](C)[O-])cc2)c2ccc(F)cc21` (centres undefined), for which the IC50 in assay [2] (read-out: IC50) is 26 µM.
On to `COc1ccc2c(c1)c(CC(=O)O)c(C)n2C(=O)c1ccc(Cl)cc1` [INDOMETHACIN], for which the ID40 in assay [3] is 0.21 mg/kg. Moreover, in assay [2] (read-out: IC50), the IC50 was above 100 µM. The UD50 in assay [6] came out at 5.4 mg/kg.
